From ChEMBL document CHEMBL3259690, “Synthesis, structure-activity relationships, and biological studies of chromenochalcones as potential antileishmanial agents” (J Med Chem, 2014)
Calls of active or inactive are those of the source. No cut-off for these calls is given here.

Assays:
[1] = Cytotoxicity against African green monkey Vero cells after 72 hrs by MTT assay; format: cell-based; conditions: chlorocebus sabaeus
Method in brief: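 Vero cells at 1 × 10⁵/mL exposed to seven concentrations from 400 μM at 37 °C, 5% CO₂, for 72 h. MTT (5 mg/mL) added for 2 h at 37 °C, formazan dissolved in DMSO, absorbance read at 544 nm. CC₅₀ estimated by the Huber and Koella method; at least duplicate measurements.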

[2] = Selectivity index, ratio of CC50 for African green monkey Vero cells to IC50 for Leishmania donovani MHOM/IN/80/Dd8 intracellular amastigote form expressing luciferase gene infected in mouse J774A1 cells; format: functional, J774.A1
Method in brief: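 Ratio of CC₅₀ in Vero cells (72 h MTT) to IC₅₀ against luciferase-expressing amastigotes in J774A.1 macrophages (72 h luminescence).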

Leishmania donovani [3] = assay: Antileishmanial activity against Leishmania donovani MHOM/IN/80/Dd8 amastigotes infected in syrian golden hamster assessed as decrease in parasite count in spleen at 50 mg/kg/day, po for 5 days measured on day 7 after last dose administration by giemsa staining; format: functional; conditions: MHOM/IN/80/Dd8, Spleen
Method in brief: (§1)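 Golden hamsters of either sex infected intracardially with 1 × 10⁷ L. donovani Dd8 amastigotes. After 15−20 days, pretreatment spleen biopsy; animals with +1 grade infection (5−10 amastigotes/100 spleen cell nuclei) used, 5−6 per compound. Aqueous suspensions dosed IP or PO for 5−10 consecutive days starting 2 days after biopsy. Splenic biopsies on day 7 and 28 after last dose, Giemsa counts; PI = 100 − [(ANAT×100)/(INAT×TIUC)].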

Leishmania donovani [4] = assay: Antileishmanial activity against Leishmania donovani MHOM/IN/80/Dd8 amastigotes infected in syrian golden hamster assessed as decrease in parasite count in spleen at 50 mg/kg/day, po for 5 days measured on day 28 after last dose administration by giemsa staining; format: functional; conditions: MHOM/IN/80/Dd8, Spleen; method in brief: as §1
Leishmania donovani [5] = assay: Antileishmanial activity against extracellular promastigote form of Leishmania donovani MHOM/IN/80/Dd8 expressing firefly luciferase gene assessed as inhibition of parasitic multiplication at 25 uM after 96 hrs by luminescence analysis; format: functional; conditions: for inhibition at 25 µM: MHOM/IN/80/Dd8, 96 h
Method in brief: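 Late-log luciferase-expressing Dd8 promastigotes, 5 × 10⁵/mL in complete M-199, incubated with compound at 24 °C for 96 h. Aliquot mixed with Steady Glo and luminescence read as RLU. Inhibition of multiplication taken from luciferase signal of treated versus untreated parasites.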

Leishmania donovani [6] = assay: Antileishmanial activity against intracellular amastigote form of Leishmania donovani MHOM/IN/80/Dd8 expressing luciferase gene infected in mouse J774A1 cells after 72 hrs by luminescence analysis; format: functional, organism-based; conditions: MHOM/IN/80/Dd8, J774.A1, 72 h
Method in brief: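 J774A.1 macrophages (4 × 10⁴/mL, RPMI-1640 + 10% HIFBS, 37 °C, 5% CO₂), after 24 h infected with stationary-phase luciferase promastigotes (4 × 10⁵/mL). Free parasites washed off after 24 h. Compound added at up to 7 dilutions from 40 μM for 72 h. Luminescence read after Steady Glo in PBS. IC₅₀ from four-parameter Hill fit; at least duplicate measurements.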

Leishmania donovani [7] = assay: Antileishmanial activity against Leishmania donovani MHOM/IN/80/Dd8 amastigotes infected in syrian golden hamster assessed as decrease in parasite count in spleen at 30 mg/kg/day, po for 5 days measured on day 7 after last dose administration by giemsa staining; format: functional; conditions: MHOM/IN/80/Dd8, Spleen; method in brief: as §1
Leishmania donovani [8] = assay: Antileishmanial activity against Leishmania donovani MHOM/IN/80/Dd8 amastigotes infected in syrian golden hamster assessed as decrease in parasite count in spleen at 30 mg/kg/day, po for 5 days measured on day 28 after last dose administration by giemsa staining; format: functional; conditions: MHOM/IN/80/Dd8, Spleen; method in brief: as §1
Leishmania donovani [9] = assay: Antileishmanial activity against Leishmania donovani MHOM/IN/80/Dd8 amastigotes infected in syrian golden hamster assessed as decrease in parasite count in spleen at 40 mg/kg/day, ip for 5 days measured on day 7 after last dose administration by giemsa staining; format: functional, organism-based; method in brief: as §1
Leishmania donovani [10] = assay: Antileishmanial activity against Leishmania donovani MHOM/IN/80/Dd8 amastigotes infected in syrian golden hamster assessed as decrease in parasite count in spleen at 40 mg/kg/day, ip for 5 days measured on day 28 after last dose administration by giemsa staining; format: functional, organism-based; method in brief: as §1
[11] = Cytotoxicity against mouse J774A1 cells infected with Leishmania donovani expressing luciferase gene; format: cell-based; conditions: j774.a1

## CC(C)=CCCC1(C)C=Cc2c(ccc(C(=O)/C=C/c3cccnc3)c2OCCN2CCCCC2)O1 (stereo unspecified)
[1]
  CC50 at 72 h: 65.2 µM
[2]
  Ratio CC50/IC50: 38.3
Leishmania donovani [3]
  inhibition in vivo at 50 mg/kg/day: 73.2%
Leishmania donovani [4]
  inhibition in vivo at 50 mg/kg/day: 50%
Leishmania donovani [5]
  inhibition at 25 µM: 99.8%
Leishmania donovani [6]
  IC50: 1.7 µM

## CC(C)=CCCC1(C)C=Cc2c(ccc(C(=O)/C=C/c3cc(C=O)ccc3O)c2O)O1 (stereo unspecified)
[1]
  CC50 at 72 h: 59.4 µM
[2]
  Ratio CC50/IC50: 5.5
Leishmania donovani [5]
  inhibition at 25 µM: 91.2%
Leishmania donovani [6]
  IC50: 10.7 µM

## COc1ccc(/C=C/C(=O)c2ccc3c(c2O)CCC(C)(CCCC(C)C)O3)cc1 (stereo unspecified)
Leishmania donovani [5]
  inhibition at 25 µM: 62.3%
Leishmania donovani [6]
  IC50: > 20 µM

## CCCCCCCCCCCCCCCCOP(=O)([O-])OCC[N+](C)(C)C [MILTEFOSINE]
Leishmania donovani [7]
  inhibition in vivo at 30 mg/kg/day: 98.5%
Leishmania donovani [8]
  inhibition in vivo at 30 mg/kg/day: 83.2%
Leishmania donovani [5]
  inhibition at 25 µM: 100%

## CC(C)=CCCC1(C)C=Cc2c(ccc(C(=O)/C=C/c3ccc(OCCN4CCCCC4)cc3)c2OCCN2CCCCC2)O1 (stereo unspecified)
[2]
  Ratio CC50/IC50: 31.9
Leishmania donovani [5]
  inhibition at 25 µM: 99.9%
Leishmania donovani [6]
  IC50: 6.3 µM

## CC(C)=CCCC1(C)C=Cc2c(ccc(C(=O)/C=C/c3ccc4oc(C(=O)c5ccccc5)cc4c3)c2O)O1 (stereo unspecified)
Leishmania donovani [5]
  inhibition at 25 µM: 94.4%
Leishmania donovani [6]
  IC50: > 20 µM

## sodium stibogluconate
Leishmania donovani [9]
  inhibition: 89.5%
Leishmania donovani [10]
  inhibition: 72.5%
Leishmania donovani [5]
  inhibition: inactive

## CC(C)=CCCC1(C)C=Cc2c(ccc(/C=C/C(=O)c3ccc(C)c(C)c3)c2O)O1 (stereo unspecified)
Leishmania donovani [5]
  inhibition at 25 µM: 93.2%
Leishmania donovani [6]
  IC50: > 20 µM

## COc1ccc(C(=O)c2cc3cc(/C=C/C(=O)c4ccc5c(c4O)C=CC(C)(CCC=C(C)C)O5)ccc3o2)cc1 (stereo unspecified)
Leishmania donovani [5]
  inhibition at 25 µM: 92.9%
Leishmania donovani [6]
  IC50: > 20 µM

## CC(C)=CCCC1(C)C=Cc2c(ccc(C(=O)/C=C/c3cc4cc(C)ccc4nc3Cl)c2O)O1 (stereo unspecified)
[11]
  Activity: Toxic
Leishmania donovani [5]
  inhibition at 25 µM: 100%

## CC(C)=CCCC1(C)C=Cc2c(ccc(C(=O)/C=C/c3cccc(-c4ncc(-c5cccc(O)c5)o4)c3)c2O)O1 (stereo unspecified)
[1]
  CC50 at 72 h: > 400 µM
[2]
  Ratio CC50/IC50: >68.9
Leishmania donovani [5]
  inhibition at 25 µM: 99.5%
Leishmania donovani [6]
  IC50: 5.8 µM

## CC(C)=CCCC1(C)C=Cc2c(ccc(C(=O)/C=C/c3ccc4occc4c3)c2O)O1 (stereo unspecified)
Leishmania donovani [5]
  inhibition at 25 µM: 96.5%
Leishmania donovani [6]
  IC50: > 20 µM

## CC(=O)N1N=C(c2ccc3c(c2O)C=CC(C)(CCC=C(C)C)O3)CC1c1cccnc1 (stereo unspecified)
[1]
  CC50 at 72 h: 88.5 µM
[2]
  Ratio CC50/IC50: 13.8
Leishmania donovani [5]
  inhibition at 25 µM: 99.5%
Leishmania donovani [6]
  IC50: 6.4 µM

## CC(C)=CCCC1(C)C=Cc2c(ccc(C(=O)/C=C/c3ccc(O)c(C=O)c3)c2O)O1 (stereo unspecified)
Leishmania donovani [5]
  inhibition at 25 µM: 94.6%
Leishmania donovani [6]
  IC50: > 20 µM

## CC(C)=CCCC1(C)C=Cc2c(ccc(C(=O)/C=C/c3ccc(O)cc3)c2O)O1 (stereo unspecified) [LESPEOL]
[1]
  CC50 at 72 h: 190 µM
[2]
  Ratio CC50/IC50: 11.5
Leishmania donovani [5]
  inhibition at 25 µM: 97.5%
Leishmania donovani [6]
  IC50: 16.5 µM

## CC(C)=CCCC1(C)C=Cc2c(ccc(C(=O)CCc3cccnc3)c2O)O1 (stereo unspecified)
[1]
  CC50 at 72 h: 266 µM
[2]
  Ratio CC50/IC50: 24.1
Leishmania donovani [5]
  inhibition at 25 µM: 98.5%
Leishmania donovani [6]
  IC50: 11 µM

## CC(C)=CCCC1(C)C=Cc2c(ccc(/C=C/C(=O)c3ccc(C)cc3)c2O)O1 (stereo unspecified)
Leishmania donovani [5]
  inhibition at 25 µM: 92.7%
Leishmania donovani [6]
  IC50: > 20 µM
